Bioassay records (PubChem BioAssay)
Compounds with a hit are over-represented: about 3.1% of the library has one in this group of screens.
KCNQ1 block: human KCNQ1 channel inhibition. actives 1.3% (n = 310,000). B-score at 10 µM. CHO-K1 KCNQ1, FluxOR thallium flux fluorescence; hits give high values. AID 2642. P51787;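 active = compounds whose thallium flux B-score, printed positive for inhibition, exceeds three library SD while starting fluorescence stays within three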;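 also: channel opened by potassium depolarization with thallium stimulus after 20 min compound exposure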
KCNQ1 pot: potentiators or activators of human KCNQ1 potassium channel; P51787; CHO-K1 KCNQ1, thallium flux FluxOR fluorescence; hits give high values; B-score at 10 µM; actives 0.35% (n = 310,000); AID 2648;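 active = fluorescence ratio B-score, a plate-corrected score, at least three library SD, with initial intensity B-score within 5 SD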
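Schedule – 37 °C overnight plating, 90-min dark dye load, 20-min compound pretreatment · System – stable KCNQ1 CHO-K1 line · Probe or stimulus – thallium- and potassium-containing depolarizing buffer · Measured by – kinetic FluxOR fluorescence, 10 s baseline plus 110 s post-stimulus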
KCNK3 inh: human KCNK3 channel inhibition, primary screen; CHO-KCNK3 thallium flux, FluxOR fluorescence; hits give low values; B-score at 10 µM; actives 0.84% (n = 340,000);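 active = B-score under library mean minus 4 SD, starting fluorescence ratio at most library mean plus 5 SD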;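 also: more negative B-score means stronger inhibition of thallium flux through KCNK3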
KCNK9 inh: inhibitors of human KCNK9 two-pore domain potassium channel. Q9NPC2. HEK293 KCNK9, FluxOR thallium flux fluorescence; hits give low values. B-score at 10 µM. actives 1.2% (n = 310,000);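 active = ratio B-score over 3 SD below the library mean, with starting fluorescence within 5 SD of its mean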;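 also: negative B-score means less thallium flux so channel inhibition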
hERG protect: compounds protecting human hERG from proarrhythmic drug block; Q12809; activation (rescue from dofetilide block), less the hit threshold, % at 10 µM; AID 1511; CHO-hERG, FluxOR thallium flux, dofetilide IC70 present; actives 0.51% (n = 310,000);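 active = activation above the mean of controls blocked by dofetilide plus 5 SD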;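 also: thallium influx through hERG after potassium depolarization seen as dye fluorescence rise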
Target sequence (Q12809 whole entry, looked up): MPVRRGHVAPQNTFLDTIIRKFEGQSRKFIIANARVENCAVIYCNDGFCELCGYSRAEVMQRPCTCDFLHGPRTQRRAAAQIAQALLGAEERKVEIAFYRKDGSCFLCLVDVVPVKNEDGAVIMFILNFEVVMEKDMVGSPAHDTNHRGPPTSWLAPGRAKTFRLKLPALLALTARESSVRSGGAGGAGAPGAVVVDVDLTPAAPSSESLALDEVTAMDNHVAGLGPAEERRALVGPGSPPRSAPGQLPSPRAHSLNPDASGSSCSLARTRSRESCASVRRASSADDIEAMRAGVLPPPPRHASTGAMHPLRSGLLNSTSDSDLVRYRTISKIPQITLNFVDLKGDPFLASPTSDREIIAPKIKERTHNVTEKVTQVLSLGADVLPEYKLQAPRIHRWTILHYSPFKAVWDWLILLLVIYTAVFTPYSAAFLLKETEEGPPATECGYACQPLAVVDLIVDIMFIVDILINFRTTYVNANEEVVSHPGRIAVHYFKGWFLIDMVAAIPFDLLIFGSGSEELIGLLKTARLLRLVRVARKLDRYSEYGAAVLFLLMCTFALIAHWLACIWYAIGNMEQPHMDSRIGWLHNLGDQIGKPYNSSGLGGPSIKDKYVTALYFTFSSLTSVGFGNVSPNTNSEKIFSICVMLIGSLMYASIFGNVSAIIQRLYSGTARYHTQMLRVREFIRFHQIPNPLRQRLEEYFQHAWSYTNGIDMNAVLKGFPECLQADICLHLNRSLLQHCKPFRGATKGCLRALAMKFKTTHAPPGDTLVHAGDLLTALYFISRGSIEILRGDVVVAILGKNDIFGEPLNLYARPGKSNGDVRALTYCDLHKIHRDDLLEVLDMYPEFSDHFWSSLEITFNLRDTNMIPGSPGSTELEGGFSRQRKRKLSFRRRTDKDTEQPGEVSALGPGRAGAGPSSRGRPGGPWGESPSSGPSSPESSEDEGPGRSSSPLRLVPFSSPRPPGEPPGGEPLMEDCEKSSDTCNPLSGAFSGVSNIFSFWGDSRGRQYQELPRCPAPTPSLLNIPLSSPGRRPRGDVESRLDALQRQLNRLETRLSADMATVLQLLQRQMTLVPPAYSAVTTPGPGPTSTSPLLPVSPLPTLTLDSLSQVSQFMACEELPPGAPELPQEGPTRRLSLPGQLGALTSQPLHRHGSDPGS
KCNK3 inh conf: confirmation of human KCNK3 two-pore domain potassium channel inhibitors; shares compounds with KCNK3 inh; AID 651638; ratio percent of control, % at 10 µM; CHO-KCNK3 thallium flux, FluxOR fluorescence; 0% buffer, 100% carvedilol maximal block; actives 99% (n = 2,400);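 active = ratio percent of control, averaged over triplicates, above buffer control mean plus 5 SD, cut at about 64% in these data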;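 also: ratio is the fluorescence rise from min to max over baseline after thallium stimulus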
KCNK3 uninduced: counter-screen for KCNK3 inhibitors: effect in non-induced cells; thallium flux ratio (lower = more inhibition) at 10 µM; non-induced KCNK3 parental cells, FluxOR thallium flux; hits give low values; actives 40% (n = 2,400); shares compounds with KCNK3 inh;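 active = thallium flux ratio, averaged over three wells, more than 5 SD below the buffer control mean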;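 also: host cells are CHO cells without KCNK3 induction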
Hits are given with their value; - = inactive; . = no result shown.

SMILES	KCNQ1 block	KCNQ1 pot	KCNK3 inh	KCNK9 inh	hERG protect	KCNK3 inh conf	KCNK3 uninduced
COc1ccc(C2C(C(=O)c3ccco3)=C(O)C(=O)N2Cc2cccnc2)cc1OC (centres undefined)	-	-	-9.3	-	-	64	-
COc1ccc(C(=O)C2CCCN(S(=O)(=O)c3ccc(C(C)=O)cc3)C2)c(C)c1 (centres undefined)	-	-	-10	-	-	120	0.15
O=C(O)C1CCN(C(=O)c2ccccc2N2C(=O)[C@@H]3Cc4c([nH]c5ccccc45)C(c4cccc(Cl)c4)N3C2=O)CC1 (some centres undefined)	-	-	-	-	-	.	.
COc1cccc2cc(C(C)N(CCCN3CCOCC3)C(=S)Nc3ccc(C)c(C)c3)oc12 (centres undefined)	-	-	-9.3	-	-	89	-
O=C(Nc1cccc(Cl)c1)Nc1cccc(Cl)c1	-	-	-	-	-	.	.
O=C(COC(=O)C1CC2CCCC(C1)C2=O)NNC(=O)c1ccccc1F (centres undefined)	-	-	-	-	-	.	.
CCOc1ccccc1NC(=O)NC(C)c1ccncc1 (centres undefined)	-	-	-	-	-	.	.
CCOC(=O)c1sc(NC(=S)NC(=O)c2ccccc2)c(C(=O)OCC)c1C	-	-	-	-	-	.	.
COc1ccccc1OCc1nc(C#N)c(N2CCCC2)o1	-	-	-	-	-	.	.
O=C(Nc1cccc(O)c1)c1cccc(NC(=O)c2cccs2)c1	-	-	-13	-8	-	110	-
COc1ccc(C(CNC(=O)C2COc3ccccc3O2)N2CCCC2)cc1 (centres undefined)	.	.	-	.	.	.	.
CCCCCN(C(=O)CN1CCC(Cc2ccccc2)CC1)c1c(N)n(CCCC)c(=O)[nH]c1=O	-	-	-	-	-	.	.
COc1ccc(C(=O)COc2ccccc2C(=O)Nc2ccccc2)cc1	-	-	-9.8	-	-	108	0.16
O=C(NCc1ccccc1)c1cccc(COc2ccccc2Cl)c1	6	-	-11.6	-	-	112.3	-
CCCOC(=O)/C(=C\C=C\c1ccccc1)NC(=O)c1ccccc1	-	-	-10.1	-	-	147.3	0.148
CC(C)OCCCNC(=O)C1CCC(CNS(=O)(=O)c2ccccc2)CC1 (centres undefined)	-	-	-	-	-	.	.
Cc1sc2nc(SCc3nc(-c4cccs4)no3)n(-c3ccccc3)c(=O)c2c1C	-	-	-12	-7.7	-	109	-
CCc1ccc(N2C(=O)C(Cl)=C(N3CCCCCC3)C2=O)cc1	-	-	-	-7.1	-	117	0.15
COc1ccc(NC(=O)c2cc3ccccc3cc2OC)cc1	-	-	-11	-	-	112	-
Cc1nc(N2CCN(c3ccccn3)CC2)c2c(C)c(C(=O)Nc3ccc(F)cc3Cl)sc2n1	-	-	-	-	-	.	.
O=C(COc1c(Cl)cccc1Cl)Nc1ccccc1N1CCCC1	-	-	-9.1	-	-	121	0.13
CC1(C2CC2)NC(=O)N(CC(=O)N2CCN(c3ccccc3Cl)CC2)C1=O (centres undefined)	.	.	-	.	.	.	.
O=C(/C=C\Nc1ccccc1Br)c1ccc2c(c1)OCO2	-	-	-12	-	-	118	-
CCOC(=O)c1ccc(NC(=O)CSCc2ccco2)cc1	-	-	-9.2	-	-	91	-
O=C(c1ccco1)N1CCN(C(=O)C2CC(=O)N(c3ccccc3)C2)CC1 (centres undefined)	-	-	-	-	-	.	.
SMILES	KCNQ1 block	KCNQ1 pot	KCNK3 inh	KCNK9 inh	hERG protect	KCNK3 inh conf	KCNK3 uninduced
CCOC(=O)C1=C(N)Oc2ccc3ccccc3c2C1c1cccnc1 (centres undefined)	-	-	-	-	-	.	.
Cc1noc(C)c1COc1cccc(C(=O)Oc2ccc3c(c2)OCO3)c1	-	-	-8.8	-	-	96	-
Cc1nn2c(-c3cccc(NC(=O)c4ccco4)c3)nnc2c2ccccc12	-	-	-14	-	-	106	-
O=C(NC(NC1CCS(=O)(=O)C1)C(Cl)(Cl)Cl)c1cccc(Cl)c1 (centres undefined)	-	-	-	-	-	.	.
Cc1noc(C)c1S(=O)(=O)Nc1ccc(C(=O)N2CCc3ccccc3C2)cc1	-	-	-9.14	-	-	59.7	-
COc1ccccc1NC(=O)CN1CCCCCC1	-	-	-	-	-	.	.
O=C(Nc1cccc(-n2cnnn2)c1)c1cccs1	-	-	-10	-	-	79	-
COc1ccccc1NC(=O)CN1CCC(n2nnc3cc(F)ccc32)CC1	-	-	-	-	-	.	.
COc1cc(NC(=O)COc2ccc(-n3ccnc3)cc2)cc(OC)c1	-	-	-	-	-	.	.
Cc1cc(C)c(C(=O)NC2CCCc3c2cnn3-c2cccc(C)c2C)o1 (centres undefined)	-	-	-	-	-	.	.
CCC(C)(C)NC(=O)CN(C(=O)CCC(=O)Nc1nccs1)c1ccc2c(c1)OCCO2	-	-	-	-	-	.	.
Clc1ccccc1CSc1snnc1-c1ccccc1	-	-	-	-	-	.	.
COC(=O)c1cc(NC(=O)c2ccccc2)c(=O)oc1C/C=N\OCc1ccc(Cl)cc1Cl	13	-	-10.5	-	-	116.0	0.133
Cc1c(Br)c([N+](=O)[O-])nn1C(C)C(=O)N1CCc2ccccc2C1 (centres undefined)	-	-	-	-	-	.	.
O=C(O)c1cncc(C#Cc2ccccc2)c1	-	-	-	-	-	.	.
CC(C)(C)C(=O)Nc1cccc(-c2nc3ccccc3[nH]2)c1	-	-	-10.6	-	-	93.3	-
CN1CCN(c2ccccc2NC(=O)c2ccc(F)cc2)CC1	-	-	-	-	-	.	.
O=C(NCCn1cc(SCc2ccc(F)cc2)c2ccccc21)c1ccccc1F	11	-	-16.4	-7.55	-	139.7	0.119
CN(Cc1ccccc1F)C(=O)COc1ccc(C(=O)c2ccccc2)cc1	-	-	-12	-7.73	-	119.0	-
N#CCC(CNc1ncc(C(F)(F)F)cc1Cl)OC(=O)c1ccc(Cl)cc1Cl (centres undefined)	-	-	-9.53	-	-	102.0	0.159
CCOC(=O)C1CCCN(CCc2ccccc2)C1 (centres undefined)	-	-	-	-	-	.	.
O=C1CC(Cc2ccc(Cl)cc2)C(=O)N1c1ccncc1 (centres undefined)	-	-	-	-	-	.	.
O=C(CSc1nc2ccccc2c(=O)n1CC1CCCO1)Nc1ccccc1Cl (centres undefined)	-	-	-12.2	-7.62	-	104.0	-
Cc1ccc(C)c(N2CCN(C(c3ccc(N(C)C)cc3)c3nnnn3C(C)(C)C)CC2)c1 (centres undefined)	-	-	-	-8.08	-	122.3	0.148
COc1cccc(OC)c1/C=C/C(=O)NC1CCCCC1	-	-	-	-	-	.	.
Cc1cccc(C(=O)OCC(=O)NC(C)CCc2ccccc2)c1O (centres undefined)	-	-	-	-	-	.	.
COC(=O)c1c(NC(=O)CSc2nnnn2-c2ccccc2)sc2c1CCCC2	-	-	-9.42	-	-	95.7	-
CCOc1cccc(C(=O)Nc2cccc(NC(=O)c3ccco3)c2)c1	-	-	-11.9	-6.83	-	76.0	-
